Measured values taken from ChEMBL document CHEMBL1149207, “Non-nucleoside inhibitors of the hepatitis C virus NS5B polymerase: discovery of benzimidazole 5-carboxylic amide derivatives with low-nanomolar potency” (Bioorg Med Chem Lett, 2004).
pIC50: −log10 of the molar value.

Molecular target: RNA-directed RNA polymerase (Hepacivirus hominis, UniProt O39930)
Test: Concentration required for inhibiting hepatitis C virus NS5B RNA polymerase activity.
Outline: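 HCV NS5B polymerase IC50; each value is the mean of at least duplicate experiments, run on two separate weighings of compound.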

Chain of RNA-directed RNA polymerase (O39930 whole entry): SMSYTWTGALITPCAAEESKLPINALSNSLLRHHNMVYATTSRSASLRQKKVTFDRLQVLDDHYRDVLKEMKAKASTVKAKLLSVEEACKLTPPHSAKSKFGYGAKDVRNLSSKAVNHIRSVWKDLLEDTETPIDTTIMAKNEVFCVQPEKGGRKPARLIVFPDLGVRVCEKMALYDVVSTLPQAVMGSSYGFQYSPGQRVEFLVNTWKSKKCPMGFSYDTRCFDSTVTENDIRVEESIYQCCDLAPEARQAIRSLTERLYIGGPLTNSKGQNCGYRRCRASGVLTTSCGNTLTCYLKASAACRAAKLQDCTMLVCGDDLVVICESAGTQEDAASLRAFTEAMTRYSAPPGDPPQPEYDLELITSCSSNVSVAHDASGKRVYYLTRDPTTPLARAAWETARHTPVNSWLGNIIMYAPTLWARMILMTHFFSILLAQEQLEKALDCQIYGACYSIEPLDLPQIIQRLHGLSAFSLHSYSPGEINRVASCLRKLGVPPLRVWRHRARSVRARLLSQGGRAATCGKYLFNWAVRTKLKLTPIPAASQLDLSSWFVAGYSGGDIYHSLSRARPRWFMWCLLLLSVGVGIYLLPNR

Compound `O=C(N[C@@H](Cc1c[nH]c2ccccc12)C(=O)O)c1ccc2c(c1)nc(-c1ccccn1)n2C1CCCCC1` has a pIC50 of 5.72.

With `O=C(O)C(=O)Nc1ccc2[nH]cc(C[C@H](NC(=O)c3ccc4c(c3)nc(-c3ccoc3)n4C3CCCCC3)C(=O)O)c2c1` the pIC50 was 8.10.

`COc1ccc([C@H](C)NC(=O)c2ccc3c(c2)nc(-c2ccccn2)n3C2CCCCC2)cc1OC` gave a pIC50 of 4.92.

Work on `Cc1ccc2[nH]cc(C[C@H](NC(=O)c3ccc4c(c3)nc(-c3ccoc3)n4C3CCCCC3)C(=O)O)c2c1` yielded a pIC50 of 5.66.

With `O=C(N[C@@H](Cc1ccc(O)cc1)C(=O)O)c1ccc2c(c1)nc(-c1ccoc1)n2C1CCCCC1` the pIC50 was 6.40.

Work on `CC(=O)Nc1ccc2[nH]cc(C[C@H](NC(=O)c3ccc4c(c3)nc(-c3ccoc3)n4C3CCCCC3)C(=O)O)c2c1` yielded a pIC50 of 7.22.

For `Nc1ccc2[nH]cc(C[C@H](NC(=O)c3ccc4c(c3)nc(-c3ccoc3)n4C3CCCCC3)C(=O)O)c2c1`, the pIC50 was 7.05.

`COc1ccc([C@H](NC(=O)c2ccc3c(c2)nc(-c2ccccn2)n3C2CCCCC2)C(=O)O)cc1OC` gave a pIC50 of 5.70.

Compound `O=C(N[C@@H](Cc1c[nH]c2ccc(F)cc12)C(=O)O)c1ccc2c(c1)nc(-c1ccoc1)n2C1CCCCC1` has a pIC50 of 5.54.

In the case of `O=C(O)c1ccc2[nH]cc(C[C@H](NC(=O)c3ccc4c(c3)nc(-c3ccoc3)n4C3CCCCC3)C(=O)O)c2c1`, the pIC50 was 7.70.

For `Cn1cc(C[C@@H](NC(=O)c2ccc3c(c2)nc(-c2ccoc2)n3C2CCCCC2)C(=O)O)c2cc(O)ccc21`, the pIC50 was 6.80.

`CS(=O)(=O)Nc1ccc2[nH]cc(C[C@H](NC(=O)c3ccc4c(c3)nc(-c3ccoc3)n4C3CCCCC3)C(=O)O)c2c1` was tested, and the pIC50 was 6.92.

With `COc1ccc([C@H](NC(=O)c2ccc3c(c2)nc(-c2ccoc2)n3C2CCCCC2)C(=O)O)cc1OC` the pIC50 was 6.40.

For `O=C(N[C@@H](Cc1ccccc1)C(=O)O)c1ccc2c(c1)nc(-c1ccccn1)n2C1CCCCC1`, the pIC50 was 5.15.

`O=C(N[C@@H](Cc1c[nH]c2ccccc12)C(=O)O)c1ccc2c(c1)nc(-c1ccoc1)n2C1CCCCC1` gave a pIC50 of 6.40.

`O=C(N[C@@H](Cc1ccccc1)C(=O)O)c1ccc2c(c1)nc(-c1ccoc1)n2C1CCCCC1` was tested, and the pIC50 was 5.40.

`O=C(O)COc1ccc2[nH]cc(C[C@H](NC(=O)c3ccc4c(c3)nc(-c3ccoc3)n4C3CCCCC3)C(=O)O)c2c1` showed a pIC50 of 7.72.

`O=C(N[C@@H](Cc1c[nH]c2ccc(C3N=NN=N3)cc12)C(=O)O)c1ccc2c(c1)nc(-c1ccoc1)n2C1CCCCC1` was tested, and the pIC50 was 7.82.

`O=C(N[C@@H](Cc1c[nH]c2ccc([N+](=O)[O-])cc12)C(=O)O)c1ccc2c(c1)nc(-c1ccoc1)n2C1CCCCC1` gave a pIC50 of 5.70.

Work on `COc1ccc(CNC(=O)c2ccc3c(c2)nc(-c2ccccn2)n3C2CCCCC2)cc1OC` yielded a pIC50 of 5.15.

With `O=C(N[C@@H](Cc1c[nH]c2ccc(O)cc12)C(=O)O)c1ccc2c(c1)nc(-c1ccoc1)n2C1CCCCC1` the pIC50 was 7.30.

For `O=C(N[C@H](Cc1c[nH]c2ccc(O)cc12)C(=O)O)c1ccc2c(c1)nc(-c1ccoc1)n2C1CCCCC1`, the pIC50 was 6.15.

With `O=C(N[C@@H](Cc1c[nH]c2ccc(O)cc12)C(=O)O)c1ccc2c(c1)nc(-c1ccccn1)n2C1CCCCC1` the pIC50 was 6.85.

In the case of `Cc1[nH]c2ccc(O)cc2c1C[C@H](NC(=O)c1ccc2c(c1)nc(-c1ccoc1)n2C1CCCCC1)C(=O)O`, the pIC50 was 6.34.

`O=C(N[C@@H](Cc1ccc(O)cc1)C(=O)O)c1ccc2c(c1)nc(-c1ccccn1)n2C1CCCCC1` was tested, and the pIC50 was 5.82.

With `O=C(N[C@@H](Cc1c[nH]c2ccc(NS(=O)(=O)C(F)(F)F)cc12)C(=O)O)c1ccc2c(c1)nc(-c1ccoc1)n2C1CCCCC1` the pIC50 was 6.82.

`CC(C)(Oc1ccc2[nH]cc(C[C@H](NC(=O)c3ccc4c(c3)nc(-c3ccoc3)n4C3CCCCC3)C(=O)O)c2c1)C(=O)O` showed a pIC50 of 7.00.

With `COc1ccc2[nH]cc(C[C@H](NC(=O)c3ccc4c(c3)nc(-c3ccoc3)n4C3CCCCC3)C(=O)O)c2c1` the pIC50 was 6.40.

In the case of `NC(=O)c1ccc2[nH]cc(C[C@H](NC(=O)c3ccc4c(c3)nc(-c3ccoc3)n4C3CCCCC3)C(=O)O)c2c1`, the pIC50 was 7.43.

With `COc1ccc([C@@H](C)NC(=O)c2ccc3c(c2)nc(-c2ccccn2)n3C2CCCCC2)cc1OC` the pIC50 was 5.52.

For `O=C(NCCc1c[nH]c2ccc(O)cc12)c1ccc2c(c1)nc(-c1ccoc1)n2C1CCCCC1`, the pIC50 was 5.82.
